Reference: ChEMBL document CHEMBL1134459 (J Med Chem, 2001)
Values after ≈ are worked out from the molar mass of the structure shown.

Legend:
[1] = biological target: T1, Intercellular adhesion molecule 1 (Homo sapiens, UniProt P05362); test: Inhibition of intercellular adhesion molecule-1 (ICAM1) in human endothelial cells; assay type: cell-based, Endothelial cell
In short: (§1)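 Whole-cell ELISA on primary HUVECs plated at 5 × 10^4 cells/mL in EBM/2% FBS with growth supplements. Compound preincubated 24 h at 37 °C, then inducer added (TNFα at 5 ng/mL final, or IL-1β or PMA in its place) for 6 h at 37 °C. Mouse monoclonal anti-E-selectin, anti-ICAM-1 or anti-VCAM-1 was applied overnight at 4 °C, then HRP anti-mouse IgG. Detection with OPD, A490. Triplicate assays.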

E-selectin [2] = biological target: T2, E-selectin (Homo sapiens, UniProt P16581); test: Inhibition of selectin E in human endothelial cells; assay type: cell-based, Endothelial cell; in short: as §1
T2 sequence (P16581 whole entry): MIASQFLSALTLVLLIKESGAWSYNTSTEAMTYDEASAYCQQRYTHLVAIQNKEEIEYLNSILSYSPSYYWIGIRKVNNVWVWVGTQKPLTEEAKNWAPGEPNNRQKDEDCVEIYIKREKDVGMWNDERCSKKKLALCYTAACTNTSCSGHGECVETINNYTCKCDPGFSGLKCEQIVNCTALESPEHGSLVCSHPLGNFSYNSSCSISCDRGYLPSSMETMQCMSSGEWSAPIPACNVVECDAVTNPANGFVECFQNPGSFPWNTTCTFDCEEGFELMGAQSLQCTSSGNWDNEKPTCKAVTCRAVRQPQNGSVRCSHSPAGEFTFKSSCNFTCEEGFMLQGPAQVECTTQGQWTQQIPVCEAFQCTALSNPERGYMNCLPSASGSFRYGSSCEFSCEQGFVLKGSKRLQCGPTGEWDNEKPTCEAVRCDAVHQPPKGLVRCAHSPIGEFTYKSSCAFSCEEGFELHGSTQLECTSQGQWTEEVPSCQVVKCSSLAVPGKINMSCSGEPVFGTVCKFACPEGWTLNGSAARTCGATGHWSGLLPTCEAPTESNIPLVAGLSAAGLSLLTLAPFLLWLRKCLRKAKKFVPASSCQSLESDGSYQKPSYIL

[3] = Toxicity in HUVEC cell lysates.; assay type: cell-based, Lysate; conditions: human
[4] = biological target: T1, Intercellular adhesion molecule 1; test: In vitro inhibitory potency compared to PMA induced Intercellular adhesion molecule-1 expression in human endothelial cells (ELISA assay); assay type: cell-based, Endothelial cell
In short: (§2)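 Primary HUVECs seeded at 5 × 10^4 cells/mL in EBM/2% FBS with EGF, bovine brain extract and gentamicin. Compound added next day for 24 h at 37 °C, then inducer (IL-1β or PMA, level not stated) for 6 h at 37 °C. Whole-cell ELISA used mouse monoclonal anti-ICAM-1 or anti-VCAM-1, HRP donkey anti-mouse IgG and OPD, read at 490 nm. Run in triplicate.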

[5] = biological target: T3, Vascular cell adhesion protein 1 (Homo sapiens) (UniProt P19320); conditions: Endothelial cell
T3 sequence (whole entry): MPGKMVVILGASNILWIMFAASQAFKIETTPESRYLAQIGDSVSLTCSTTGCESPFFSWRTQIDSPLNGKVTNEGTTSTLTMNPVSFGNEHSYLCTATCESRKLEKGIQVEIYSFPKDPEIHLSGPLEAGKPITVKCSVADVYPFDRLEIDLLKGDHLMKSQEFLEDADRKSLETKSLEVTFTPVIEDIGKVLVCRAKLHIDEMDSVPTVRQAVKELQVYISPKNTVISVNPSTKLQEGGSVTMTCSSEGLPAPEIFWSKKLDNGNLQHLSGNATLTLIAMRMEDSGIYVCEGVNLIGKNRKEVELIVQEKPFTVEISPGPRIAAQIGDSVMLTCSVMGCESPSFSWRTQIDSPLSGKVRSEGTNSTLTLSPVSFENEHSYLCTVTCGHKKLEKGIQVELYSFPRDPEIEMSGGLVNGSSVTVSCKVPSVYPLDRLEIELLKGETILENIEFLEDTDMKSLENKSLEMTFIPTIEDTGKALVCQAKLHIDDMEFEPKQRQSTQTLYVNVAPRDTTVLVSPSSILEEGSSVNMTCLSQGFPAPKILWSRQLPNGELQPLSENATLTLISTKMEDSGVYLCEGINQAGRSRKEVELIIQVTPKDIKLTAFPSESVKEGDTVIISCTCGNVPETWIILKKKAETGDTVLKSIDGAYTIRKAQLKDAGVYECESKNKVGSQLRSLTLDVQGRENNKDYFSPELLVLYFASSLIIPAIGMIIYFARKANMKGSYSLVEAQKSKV

E-selectin [6] = biological target: T2, E-selectin; test: In vitro inhibitory potency compared to TNF-alpha induced Selectin E expression in human endothelial cells (ELISA assay); assay type: cell-based, Endothelial cell; in short: as §1
[7] = biological target: T4, E-selectin (Homo sapiens) (UniProt P16581); test: In vitro inhibitory potency compared to PMA induced Selectin E expression in human endothelial cells (ELISA assay) at 1 uM; assay type: cell-based; conditions: Endothelial cell
T4 sequence (whole entry): T2 sequence (P16581 whole entry)
In short: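 HUVEC whole-cell ELISA with PMA substituted for TNFα as inducer. Compound preincubated 24 h at 37 °C, then 6 h induction at 37 °C. E-selectin detected with mouse monoclonal antibody and HRP anti-mouse IgG, OPD development, A490. Value given as percent inhibition at a single concentration of 1 µM.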

E-selectin [8] = biological target: T2, E-selectin; test: In vitro inhibitory potency compared to IL1-beta induced Selectin E in human endothelial cells (ELISA assay); assay type: cell-based, Endothelial cell; in short: as §1
[9] = biological target: T1, Intercellular adhesion molecule 1; test: In vitro inhibitory potency compared to TNF-alpha induced Intercellular adhesion molecule-1 in human endothelial cells (ELISA assay); assay type: cell-based, Endothelial cell
In short: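 Primary HUVECs seeded at 5 × 10^4 cells/mL in EBM/2% FBS with supplements. After 24 h of compound at 37 °C, TNFα was added to 5 ng/mL final for 6 h at 37 °C. Cell-surface ICAM-1 was detected with a mouse monoclonal antibody, then HRP anti-mouse IgG and OPD, with absorbance at 490 nm. Triplicate determinations.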

[10] = biological target: T1, Intercellular adhesion molecule 1; test: In vitro inhibitory potency compared to IL1-beta induced Intercellular adhesion molecule-1 in human endothelial cells (ELISA assay); assay type: cell-based, Endothelial cell; in short: as §2
[11] = Solubility in pH 7.4 buffer; assay type: physicochemical
[12] = Solubility in pH 7.4 buffer.; assay type: physicochemical

T1 sequence (P05362 whole entry): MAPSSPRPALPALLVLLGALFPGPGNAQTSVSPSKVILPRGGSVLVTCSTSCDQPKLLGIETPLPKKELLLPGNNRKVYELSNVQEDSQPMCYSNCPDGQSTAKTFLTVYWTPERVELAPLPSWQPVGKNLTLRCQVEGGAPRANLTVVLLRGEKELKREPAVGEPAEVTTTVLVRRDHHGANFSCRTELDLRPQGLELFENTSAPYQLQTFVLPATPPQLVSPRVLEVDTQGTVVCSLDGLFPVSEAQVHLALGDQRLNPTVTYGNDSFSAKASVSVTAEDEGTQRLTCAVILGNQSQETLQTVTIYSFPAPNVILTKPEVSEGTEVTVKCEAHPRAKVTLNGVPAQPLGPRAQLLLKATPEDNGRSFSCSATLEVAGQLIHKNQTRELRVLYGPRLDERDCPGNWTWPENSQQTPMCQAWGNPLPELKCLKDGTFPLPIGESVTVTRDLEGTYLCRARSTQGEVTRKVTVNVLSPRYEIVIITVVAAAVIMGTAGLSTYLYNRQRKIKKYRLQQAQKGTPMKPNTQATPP

IC50 [1]	IC50 (E-selectin [2])	SMILES	further results
820 nM	650 nM	NC(=O)c1cc2c(Oc3ccc(/C=C/C(=O)NCCN(CCO)CCO)cc3)cncc2s1	
680 nM	630 nM	CCOC(=O)c1cccc(Oc2cncc3sc(C(N)=O)cc23)c1	
18 nM	20 nM	CCOC(=O)c1ccc(Oc2cncc3sc(C(N)=O)cc23)cc1	
26 nM	110 nM	CCOCCOCCOCC(F)(F)c1ccc(Oc2cncc3sc(C(=O)NC)cc23)cc1	
32 nM	34 nM	NC(=O)c1cc2c(Oc3ccc(/C=C/C(=O)NCCN4CCOCC4)cc3)cncc2s1	
42 nM	35 nM	NC(=O)c1cc2c(Oc3ccc(N)cc3)cncc2s1	
790 nM	> 715 nM	NC(=O)c1cc2c(Oc3ccc(/C=C/C(=O)NCC(O)CO)cc3)cncc2s1 (stereo unspecified)	
59 nM	13 nM	CNC(=O)c1cc2c(Oc3ccc(C(=N)NO)cc3)cncc2s1	IC50 [3]: > 10000 nM
6 nM	5 nM	COCCOCc1ccc(Oc2cncc3sc(C(N)=O)cc23)cc1	
600 nM	680 nM	CNC(=O)c1cc2c(Oc3ccc(/C=C/C(=O)NCCN(CCO)CCO)cc3)cncc2s1	
670 nM	600 nM	CNC(=O)c1cc2c(Oc3ccc(/C=C/C(=O)NCCc4c[nH]cn4)cc3)cncc2s1	
116 nM	115 nM	NC(=O)c1cc2c(Oc3ccc(C(=O)N(C(=O)NC4CCCCC4)C4CCCCC4)cc3)cncc2s1	
22 nM	28 nM	CNC(=O)c1cc2c(Oc3ccc(-c4noc(C(F)(F)F)n4)cc3)cncc2s1	
580 nM	370 nM	Cc1cc(Cl)ccc1Oc1cncc2sc(C(N)=O)cc12	
760 nM	870 nM	NC(=O)c1cc2c(Oc3cccc(C(F)(F)F)c3)cncc2s1	
1.4 nM	2 nM	NC(=O)c1cc2c(Oc3ccc(COC4CCCCO4)cc3)cncc2s1 (stereo unspecified)	
6 nM	2 nM	CNC(=O)c1cc2c(Oc3ccc(-n4ccnc4)cc3)cncc2s1	IC50 [3]: > 10000 nM
		CCOCCOCCOCC1(c2ccc(Oc3cncc4sc(C(=O)NC)cc34)cc2)CC1	IC50 [3]: > 10 µg/mL
830 nM	870 nM	NC(=O)c1cc2c(Oc3ccc(C(=O)N4CCOCC4)cc3)cncc2s1	
		NC(=O)c1cc2c(Oc3ccc(CO)cc3)cncc2s1	solubility [11]: 6.9 µg/mL (≈ 23 µM)
		COCCOCCOCc1ccc(Oc2cncc3sc(C(N)=O)cc23)cc1	solubility [12]: 160 µg/mL (≈ 398 µM)

IC50 [1]	IC50 (E-selectin [2])	SMILES	further results
20 nM	20 nM	Cc1ccc(Oc2cncc3sc(C(N)=O)cc23)cc1	IC50 [3]: 91000 nM
300 nM	110 nM	NC(=O)c1cc2c(Oc3ccc(Cl)cc3Br)cncc2s1	
17 nM	13 nM	CNC(=O)c1cc2c(Oc3ccc(COC)cc3)cncc2s1	solubility [11]: 4.8 µg/mL (≈ 14.6 µM)
8 nM	7 nM	CNC(=O)c1cc2c(Oc3ccc(COCCOC)cc3)cncc2s1	solubility [12]: 25.7 µg/mL (≈ 69 µM)
> 1000 nM	> 1000 nM	CNC(=O)c1cc2c(Oc3ccc(-c4nn[nH]n4)cc3)cncc2s1	
580 nM	830 nM	CNC(=O)c1cc2c(Oc3ccc(/C=C/C(=O)NCC(O)CO)cc3)cncc2s1 (stereo unspecified)	
47 nM	76 nM	CC(C)c1ccc(Oc2cncc3sc(C(N)=O)cc23)cc1	IC50 [3]: 34000 nM
6 nM	5 nM	CNC(=O)c1cc2c(Oc3ccc(-c4cccs4)cc3)cncc2s1	
53 nM	43 nM	CNC(=O)c1cc2c(Oc3ccc(/C=C/C(=O)NCCN4CCOCC4)cc3)cncc2s1	
10 nM	8 nM	NC(=O)c1cc2c(Oc3ccc(Cl)c(F)c3)cncc2s1	
4 nM	6 nM	NC(=O)c1cc2c(Oc3ccc(I)cc3)cncc2s1	
110 nM	80 nM	NC(=O)c1cc2c(Oc3cccc(Br)c3)cncc2s1	
16 nM	16 nM	COCc1ccc(Oc2cncc3sc(C(N)=O)cc23)cc1	solubility [12]: 6.2 µg/mL (≈ 19.7 µM)
> 1000 nM	> 1000 nM	NC(=O)c1cc2c(Oc3ccc(C(=O)NCCN4CCOCC4)cc3)cncc2s1	
680 nM	670 nM	NC(=O)c1cc2c(Oc3ccc(C(O)CO)cc3)cncc2s1 (stereo unspecified)	solubility [12]: 15.3 µg/mL (≈ 46.3 µM)
79 nM	35 nM	CNC(=O)c1cc2c(Oc3ccc(N4CCOCC4)cc3)cncc2s1	
160 nM	180 nM	CNC(=O)c1cc2c(Oc3ccc(-n4cncn4)cc3)cncc2s1	
25 nM	9 nM	CNC(=O)c1cc2c(Oc3ccc(-c4ccccc4)cc3)cncc2s1	
730 nM	770 nM	CNC(=O)c1cc2c(Oc3ccc(C(=O)NCCN4CCOCC4)cc3)cncc2s1	
360 nM	150 nM	CNC(=O)c1cc2c(Oc3ccc(-c4cncn4C)cc3)cncc2s1	

SMILES	IC50 [1]	IC50 (E-selectin [2])	further results
CNC(=O)c1cc2c(Oc3ccc(Cl)cc3)cncc2s1	17 nM	8 nM	IC50 [4]: 15 nM; Inhibition at 1uM [5]: 49%; IC50 (E-selectin [6]): 20 nM; inhibition [7]: 43%; IC50 (E-selectin [8]): 25 nM; IC50 [9]: 15 nM; IC50 [10]: 10 nM
